Source: ChEMBL document CHEMBL4028876, “Discovery of a Novel Piperidine-Based Inhibitor of Cholesteryl Ester Transfer Protein (CETP) That Retains Activity in Hypertriglyceridemic Plasma” (J Med Chem, 2017)
Activity calls are given as the source filed them. No cut-off for these calls is given here.

Columns and labels:
[1] = target: T1, Cholesteryl ester transfer protein (Homo sapiens, UniProt P11597); test: Inhibition of CETP in human plasma measured every 30 mins for 120 mins by fluorescence method
T1 sequence (P11597 whole entry): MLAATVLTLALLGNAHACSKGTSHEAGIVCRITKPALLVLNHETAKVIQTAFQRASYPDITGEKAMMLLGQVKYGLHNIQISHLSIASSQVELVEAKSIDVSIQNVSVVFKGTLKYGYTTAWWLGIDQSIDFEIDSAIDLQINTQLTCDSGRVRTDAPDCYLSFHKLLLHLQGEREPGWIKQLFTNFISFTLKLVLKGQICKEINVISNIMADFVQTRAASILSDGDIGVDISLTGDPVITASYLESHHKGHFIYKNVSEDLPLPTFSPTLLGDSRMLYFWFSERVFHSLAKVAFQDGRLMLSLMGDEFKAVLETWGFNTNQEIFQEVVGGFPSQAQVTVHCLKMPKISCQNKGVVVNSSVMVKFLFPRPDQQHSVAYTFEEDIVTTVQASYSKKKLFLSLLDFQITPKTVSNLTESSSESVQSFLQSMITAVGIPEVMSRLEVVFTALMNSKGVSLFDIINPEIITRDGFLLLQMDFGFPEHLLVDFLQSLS
Outline: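 Pooled EDTA plasma from healthy male donors (final 50%) with compound in DMSO (final 1%). The reaction is started with fluorescent donor solution. Activity is the 30–90 min slope. IC50 is fitted to duplicate wells by a logistic equation.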

[2] = test system: Syrian golden hamster; test: Reduction in LDL cholesterol level in Syrian hamster plasma at 0.3 and 10 mg/kg, po dosed once daily for 2 weeks and measured 24 hrs post last dose by HPLC size exclusion chromatography method relative to control; format: functional, organism-based; conditions: Mesocricetus auratus
Outline: (§1)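 Chow-fed hamsters gavaged once daily in the morning for 2 weeks (0.3, 1, 3, 10 mg/kg; vehicle 10 mL/kg). Blood is drawn from the abdominal vein under isoflurane 24 h post last dose, after a 16 h fast. Lipoprotein cholesterol is measured by Superose 6 HPLC with online enzymatic detection at 580 nm, standardized to control plasma. Mean ± SEM, n=6, Dunnett test.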

[3] = test system: Syrian golden hamster; test: Increase in HDL cholesterol level in Syrian hamster plasma at 0.3 and 10 mg/kg, po dosed once daily for 2 weeks and measured 24 hrs post last dose by HPLC size exclusion chromatography method relative to control; format: functional, organism-based; conditions: Mesocricetus auratus; outline: as §1
[4] = test system: Hamster; test: Ex vivo inhibition of CETP activity in hamster hypertriglyceridemia model treated with 100 mg/kg, iv Triton WR-1339 dosed 5 hrs post compound dose measured every 15 mins for 120 mins by fluorescence method; format: functional, organism-based; conditions: Cricetinae
Outline: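 Chow-fed hamsters given a single gavage dose of compound or vehicle. Triton WR-1339 (100 mg/kg) or saline is given iv 5 h later, and plasma is taken 3 h after that. Plasma (final 80%) is mixed with fluorescent donor in 50 mM Tris-HCl pH 7.4, 150 mM NaCl, 2 mM EDTA. Ex/em 485/535 nm, read every 15 min for 120 min at 37 °C. Activity is the 30–90 min slope. Five animals per group.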

[5] = test system: Serum; test: Drug uptake in lipoprotein deficient serum fraction of human serum from human donors with normal triglyceride levels (<150 mg/dL) by LC-MS/MS method; format: ADME, cell-free
Outline: (§2)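 Pooled unfasted human serum (mean TG 122, 347 or 958 mg/dL) spiked with inhibitor to 500 ng/mL, 37 °C, 1 h. NaBr density-gradient ultracentrifugation, 18.5 h at 15 °C. Acetonitrile precipitation, glyburide internal standard, LC-MS/MS in duplicate. Result given as % of total across pools.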

[6] = test system: Serum; test: Drug uptake in triglyceride rich lipoprotein fraction of human serum from human donors with triglyceride levels ( 300-500 and >750 mg/dL) by LC-MS/MS method; format: ADME, cell-free; outline: as §2
[7] = test system: Syrian golden hamster; test: Inhibition of CETP in Syrian hamster blood at 3 and 10 mg/kg, po dosed once daily for 2 weeks and measured 24 hrs post last dose; format: functional, organism-based; conditions: Mesocricetus auratus
[8] = target: T2, Cholesteryl ester transfer protein (Homo sapiens) (UniProt P11597); test: Inhibition of CETP activity in human serum at upto 1200 mg/dl serum triglyceride concentration by LC-MS/MS method; conditions: in the assay text read “fluorescence method” for “LC-MS/MS method”
T2 sequence (whole entry): T1 sequence (P11597 whole entry)
Outline: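 Three human serum pools of differing triglyceride level. IC50 values are the mean of two replicates per pool.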

[9] = test system: Serum; test: Drug uptake in LDL fraction of human serum from human donors with normal triglyceride levels (<150 mg/dL) by LC-MS/MS method; format: ADME, cell-free; outline: as §2
[10] = test system: Serum; test: Drug uptake in HDL fraction of human serum from human donors with normal triglyceride levels (<150 mg/dL) by LC-MS/MS method; format: ADME, cell-free; outline: as §2
[11] = Drug uptake in Syrian hamster adipose tissue at 10 mg/kg, po dosed once daily for 14 days measured 24 hrs post last dose by LC-MS/MS method; format: ADME, organism-based, Mesocricetus auratus; conditions: in vivo
Outline: (§3)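 Chow-fed hamsters dosed orally once daily for 14 days. Blood and ~100 mg adipose, adrenal and liver samples are taken 24 h after the final dose. Tissues are flash-frozen and stored at −80 °C. Total drug concentrations are measured by LC-MS/MS. Mean ± SEM, seven animals per group.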

[12] = test system: Syrian golden hamster; test: Reduction in LDL cholesterol level in Syrian hamster plasma at 0.3 and 10 mg/kg, po dosed once daily for 2 weeks and measured 24 hrs post last dose by HPLC size exclusion chromatography method; format: functional, organism-based; conditions: Mesocricetus auratus; outline: as §1
[13] = Drug uptake in Syrian hamster adrenal tissue at 10 mg/kg, po dosed once daily for 14 days measured 24 hrs post last dose by LC-MS/MS method; format: ADME, organism-based, Mesocricetus auratus, Adrenal gland; conditions: in vivo; outline: as §3
[14] = test system: Hamster; test: Increase in HDL cholesterol levels in hamster plasma by HPLC size exclusion chromatography method relative to control; format: functional; conditions: Cricetinae; outline: as §1
[15] = 1-Octanol-phosphate buffered saline partition coefficient, log D of compound at […] by tandem mass spectrometry method; format: physicochemical
[16] = test system: Serum; test: Drug uptake in triglyceride rich lipoprotein fraction of human serum from human donors with normal triglyceride levels (<150 mg/dL) by LC-MS/MS method; format: ADME, cell-free; outline: as §2
[17] = Drug uptake in Syrian hamster plasma at 10 mg/kg, po dosed once daily for 14 days measured 24 hrs post last dose by LC-MS/MS method; format: ADME, organism-based, Mesocricetus auratus; conditions: in vivo; outline: as §3
[18] = test system: NCI-H295R; test: Toxicty in human NCI-H295R cells assessed as increase in aldosterone levels at 0.1 to 10000 nM after 24 hrs by scintillation proximity assay; format: toxicity, cell-based; conditions: 10 µM
[19] = Volume of distribution in Sprague-Dawley rat at 1 mg/kg, iv or 3 mg/kg, po by LC-ESI-MS/MS analysis; format: ADME, organism-based; conditions: in vivo
Outline: (§4)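 Conscious 7-week-old male Sprague-Dawley rats on standard diet with free water. Dosing is 1 mg/kg iv bolus in N-methylpyrrolidin-2-one/PEG 200, or 3 mg/kg oral suspension in 0.5% aqueous methylcellulose. Blood is sampled at various time points after administration.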

[20] = AUC (infinity) in Sprague-Dawley rat at 1 mg/kg, iv or 3 mg/kg, po by LC-ESI-MS/MS analysis; format: ADME, organism-based; conditions: in vivo; outline: as §4
[21] = Oral bioavailability in Sprague-Dawley rat at 3 mg/kg by LC-ESI-MS/MS analysis; format: ADME, organism-based; conditions: in vivo; outline: as §4
[22] = target: Cytochrome P450 2C9 (Homo sapiens, UniProt P11712); test: Inhibition of CYP2C9 (unknown origin); format: ADME
[23] = target: Cytochrome P450 2D6 (Homo sapiens, UniProt P10635); test: Inhibition of CYP2D6 (unknown origin); format: ADME
[24] = target: T3, Cytochrome P450 3A4 (Homo sapiens, UniProt P08684); test: Inhibition of CYP3A4 (unknown origin) in the presence of midozolam; format: ADME
[25] = target: T3, Cytochrome P450 3A4; test: Inhibition of CYP3A4 (unknown origin) in the presence of testosterone; format: ADME
[26] = Half life in Sprague-Dawley rat at 1 mg/kg, iv or 3 mg/kg, po by LC-ESI-MS/MS analysis; format: ADME, organism-based; conditions: in vivo; outline: as §4
[27] = Clearance in Sprague-Dawley rat plasma at 1 mg/kg, iv or 3 mg/kg, po by LC-ESI-MS/MS analysis; format: ADME, organism-based; outline: as §4

T3 sequence (P08684 whole entry): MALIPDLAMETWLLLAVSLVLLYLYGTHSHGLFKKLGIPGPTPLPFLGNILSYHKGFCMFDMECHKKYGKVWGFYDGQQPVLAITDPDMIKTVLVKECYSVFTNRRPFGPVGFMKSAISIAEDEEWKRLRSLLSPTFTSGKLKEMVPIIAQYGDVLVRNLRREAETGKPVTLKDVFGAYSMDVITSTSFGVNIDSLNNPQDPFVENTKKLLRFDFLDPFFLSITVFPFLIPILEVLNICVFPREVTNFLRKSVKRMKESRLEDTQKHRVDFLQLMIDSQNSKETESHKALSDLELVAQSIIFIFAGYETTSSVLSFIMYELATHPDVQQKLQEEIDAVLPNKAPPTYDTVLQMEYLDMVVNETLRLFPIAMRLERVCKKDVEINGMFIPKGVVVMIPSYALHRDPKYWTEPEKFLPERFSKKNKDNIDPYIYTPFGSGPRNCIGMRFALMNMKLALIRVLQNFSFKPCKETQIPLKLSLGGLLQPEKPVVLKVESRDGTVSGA
Chain of Cytochrome P450 2C9 (P11712 whole entry): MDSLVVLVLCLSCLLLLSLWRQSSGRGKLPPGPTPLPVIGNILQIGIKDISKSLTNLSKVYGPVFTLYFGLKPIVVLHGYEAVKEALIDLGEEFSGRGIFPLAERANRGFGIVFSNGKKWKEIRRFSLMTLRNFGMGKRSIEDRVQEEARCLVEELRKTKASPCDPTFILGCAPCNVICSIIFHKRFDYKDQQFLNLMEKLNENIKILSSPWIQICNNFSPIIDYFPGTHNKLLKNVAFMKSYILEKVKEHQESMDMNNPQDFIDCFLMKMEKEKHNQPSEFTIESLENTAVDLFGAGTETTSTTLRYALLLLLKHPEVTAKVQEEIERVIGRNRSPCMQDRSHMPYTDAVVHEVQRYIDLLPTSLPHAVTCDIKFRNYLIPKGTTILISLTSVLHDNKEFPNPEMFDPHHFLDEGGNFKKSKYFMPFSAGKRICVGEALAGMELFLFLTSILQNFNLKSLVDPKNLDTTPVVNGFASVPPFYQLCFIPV
Chain of Cytochrome P450 2D6 (P10635 whole entry): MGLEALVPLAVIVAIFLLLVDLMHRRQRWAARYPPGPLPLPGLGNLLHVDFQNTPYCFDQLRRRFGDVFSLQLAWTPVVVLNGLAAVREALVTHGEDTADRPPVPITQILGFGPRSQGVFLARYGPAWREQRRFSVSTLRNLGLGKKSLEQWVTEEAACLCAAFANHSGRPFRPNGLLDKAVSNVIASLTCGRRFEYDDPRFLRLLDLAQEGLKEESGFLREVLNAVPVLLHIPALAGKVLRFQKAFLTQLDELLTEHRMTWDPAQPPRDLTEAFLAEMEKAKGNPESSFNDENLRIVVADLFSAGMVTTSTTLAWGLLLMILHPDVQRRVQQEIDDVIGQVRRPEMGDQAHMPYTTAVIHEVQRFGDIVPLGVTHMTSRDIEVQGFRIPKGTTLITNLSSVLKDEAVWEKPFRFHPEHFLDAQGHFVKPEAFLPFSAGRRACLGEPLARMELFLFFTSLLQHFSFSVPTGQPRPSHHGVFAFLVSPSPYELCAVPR

`CC[C@@H]1C[C@H](N(Cc2cc(C(F)(F)F)cc(C(F)(F)F)c2)C(=O)OC)C[C@H](Cc2ccccc2)N1C(=O)OC(C)(C)C` (racemic) showed an IC50 [1] of 771 nM.

For `COc1cc(F)c(C(C)C)cc1-c1ccc(C(F)(F)F)cc1CN1C(=O)O[C@H](c2cc(C(F)(F)F)cc(C(F)(F)F)c2)[C@@H]1C` [ANACETRAPIB], the Activity [2] was “Active”, the Activity [3] was “Dose-dependent effect” and the inhibition [4] was “inactive”. The Drug uptake [5] was “Active”, the Drug uptake [6] was “Active” and the inhibition [7] was “Active”. The inhibition [8] was “inactive”, the Drug uptake [9] was “Active” and the Drug uptake [10] was “Active”. For the same compound, the Drug uptake [11] was “Active”, the Activity [12] was “Dose-dependent effect” and the Drug uptake [13] was “Active”. For the same compound, the Activity [14] was “Dose-dependent effect”, the logD [15] was > 5.9 and the Drug uptake [16] was “Active”. For the same compound, the Drug uptake [17] was “Not Active” and the Activity [18] was “Non-Toxic”.

With `Cc1cc(C)c2c(c1)[C@@H](N(Cc1cc(C(F)(F)F)cc(C(F)(F)F)c1)c1nnn(C)n1)CCCN2C[C@H]1CC[C@H](C(=O)O)CC1` [EVACETRAPIB] the IC50 [1] was 110 nM and the logD [15] was 5.7.

For `CC[C@@H]1C[C@H](N(Cc2cc(C(F)(F)F)cc(C(F)(F)F)c2)c2ncc(Br)cn2)C[C@H](Cc2ccccc2)N1C(=O)OC(C)C` (racemic), the IC50 [1] was 200 nM.

In the case of `CCCC(=O)N1[C@H](CC)C[C@H](N(Cc2cc(C(F)(F)F)cc(C(F)(F)F)c2)c2ncc(Br)cn2)C[C@@H]1Cc1ccccc1` (racemic), the IC50 [1] is reported as 510 nM.

With `CC[C@@H]1C[C@H](N(Cc2cc(Cl)cc(C(F)(F)F)c2)c2ncc(Br)cn2)C[C@H](Cc2ccccc2)N1C(=O)OC(C)(C)C` (racemic) the IC50 [1] was 240 nM.

For `CC[C@@H]1C[C@H](N(Cc2cc(C(F)(F)F)cc(C(F)(F)F)c2)c2ncc(N3CCOCC3)cn2)C[C@H](Cc2ccccc2)N1C(=O)OC(C)(C)C` (racemic), the IC50 [1] was 164 nM.

`CC[C@@H]1C[C@H](N(Cc2cc(C(F)(F)F)cc(C(F)(F)F)c2)c2ncc(N3CCOCC3)cn2)C[C@H](CC)N1C(=O)OC(C)C` showed a Vd [19] of 2.35 L/kg, an IC50 [1] of 60 nM and an AUC(0-inf) [20] of 2.75 µM·h. For the same compound, the bioavailability [21] was 35%, the IC50 [22] was 6600 nM and the IC50 [23] was > 30000 nM. For the same compound, the IC50 [24] was 2200 nM, the IC50 [25] was > 50000 nM and the half-life [26] was 4.6 h. For the same compound, the clearance [27] was 10 mL/min/kg.

With `CCC(CC)CC1(C(=O)Nc2ccccc2SC(=O)C(C)C)CCCCC1` [DALCETRAPIB] the IC50 [1] was 4100 nM and the logD [15] was > 6.

`CC[C@@H]1C[C@H](N(Cc2cc(C(F)(F)F)cc(C(F)(F)F)c2)c2ncc(N3CCOCC3)cn2)C[C@H](CC)N1C(=O)O[C@H]1CC[C@H](C(=O)O)CC1` gave a Vd [19] of 0.67 L/kg, an IC50 [1] of 150 nM and an AUC(0-inf) [20] of 28.5 µM·h. The bioavailability [21] was 58%, the IC50 [22] was > 50000 nM and the IC50 [23] was > 50000 nM. The IC50 [24] was 25000 nM, the IC50 [25] was > 50000 nM and the half-life [26] was 5.6 h. For the same compound, the clearance [27] was 1.5 mL/min/kg.
